From PubChem
Only some compounds are listed: those with a hit (about 2.3% of all), similar ones and a draw of the others.
DNMT1 inh – blocks human DNA methyltransferase DNMT1; P26358; DNMT1 molecular beacon, Hinp1I cleavage, fluorescence; inhibition (reported as % activation of signal), % at 10 µM; 360,000 tested, 0.83% active; in the data active = inhibition above about 50%
Scp-1 inhibitor – inhibitors of human Scp-1 phosphatase; Q9GZU7; Recombinant Scp1, phosphopeptide, malachite green phosphate absorbance; inhibition, % at 20 µM; 340,000 tested, 0.88% active; AID 493091;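 active = inhibition above about 50% at 20 µM, limit read from the data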;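 note: plate controls were DMSO wells with enzyme for no effect and wells lacking enzyme for full effect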
Target sequence (Q9GZU7 76-261 limits assumed): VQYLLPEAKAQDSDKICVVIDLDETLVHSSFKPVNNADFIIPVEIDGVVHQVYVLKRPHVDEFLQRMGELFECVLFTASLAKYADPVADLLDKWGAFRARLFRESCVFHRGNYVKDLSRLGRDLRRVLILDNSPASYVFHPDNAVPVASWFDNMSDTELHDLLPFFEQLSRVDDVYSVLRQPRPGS
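System: SCP-1 catalytic domain; Reagent: Phospho 17-mer peptide substrate; Doses: one concentration, 20 µM, with 1.0% DMSO; Incubation: 45 min room-temperature reaction, 5 min colour, 30 min stabiliser; Signal: Phosphate-binding colour reagent, absorbance read at 630 nm.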
LMPTP inh – LMPTP (human) inhibition; AID 651560; P24666; 360,000 tested, 0.22% active; recombinant LMPTP-A, OMFP fluorogenic substrate, fluorescence intensity; inhibition, % at 20 µM;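 active = compounds that cut the enzyme signal by at least half of the control window in the single-dose screen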;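 note: plate controls were DMSO wells with enzyme plus substrate for no effect and substrate without enzyme for full effect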
Target sequence (P24666 whole entry, looked up): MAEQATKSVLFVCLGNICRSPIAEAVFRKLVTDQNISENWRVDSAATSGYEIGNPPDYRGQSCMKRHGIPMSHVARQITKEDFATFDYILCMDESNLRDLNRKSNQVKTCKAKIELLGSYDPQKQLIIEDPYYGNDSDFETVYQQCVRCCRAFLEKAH
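material = LMPTP-A | quantity = 0.625 nM enzyme | reagent = OMFP substrate, 400 µM final | buffer or medium = Bis-Tris pH 6.0, DTT, detergent | detection = endpoint fluorescence intensity from OMFP dephosphorylation | dosing = single 20 µM dose | read-out basis = % inhibition relative to no-enzyme and uninhibited control wells | control set = no-enzyme and uninhibited controls | timing = 50 min at room temperature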
Rpn11 inh – blocks the human proteasome subunit Rpn11 | human 26S proteasome, Ub4-pepOG fluorescence polarization; 20S core pre-blocked with epoxomicin | 360,000 tested, 0.59% active | AID 588493 | inhibition, % at 20 µM | O00487;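 active = inhibition at 20 µM, scaled to each plate's controls, above about 33%, limit read from the data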
SUMO1-SIM PPI – alters human SUMO1 binding to SIM partners; P63165; SUMO1 binding to a labelled peptide, TR-FRET, 1 h; 360,000 tested, 0.33% active; inhibition, % at 20 µM; in the data active = inhibition above about 37%
Target sequence (P63165 whole entry, looked up): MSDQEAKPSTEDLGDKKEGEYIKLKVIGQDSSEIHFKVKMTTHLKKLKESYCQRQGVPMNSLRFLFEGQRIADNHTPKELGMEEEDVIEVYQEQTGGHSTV
STEP block – blocks human striatal-enriched tyrosine phosphatase. P54829. recombinant STEP, OMFP fluorogenic substrate, fluorescence. inhibition, % at 20 µM. 360,000 tested, 0.25% active;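 active = inhibition at 20 µM, scaled per plate between control wells, above about 37%, limit read from the data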;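 note: 0% = DMSO with enzyme and substrate and 100% = substrate only without enzyme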
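Material: STEP (striatal-enriched tyrosine phosphatase) enzyme, cell-free | Medium: 50 mM Bis-Tris pH 6.0 with 2.5 mM DTT and 0.005% Tween 20 | Read-out: Percent inhibition scaled to no-enzyme and uninhibited-enzyme controls, plate-pattern corrected | Signal: Fluorescence read at 480 nm ex / 540 nm em | Times: 20 min reaction, room temperature, in the dark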
* marks the source's active call; other numbers are inactive results; · = no result shown.

SMILES | DNMT1 inh | Scp-1 inhibitor | LMPTP inh | Rpn11 inh | SUMO1-SIM PPI | STEP block
Cc1ccc(CN2C(=NC(=O)CCC(=O)O)SC3CS(=O)(=O)CC32)cc1 (configuration not stated) | 1.2 | -2.5 | -1.5 | -2.8 | -4.5 | -0.8
O=C(NC(=S)Nc1ccccc1N1CCOCC1)c1ccc(-c2ccccc2F)o1 | -2.5 | -18.4 | 2.1 | -7.2 | -3.5 | 4.1
Cc1cc(O)c2c(c1O)C(=O)[C@]13C(=C2O)C(=O)[C@@H]2[C@@H](O)[C@H]1[C@@H]1[C@H](O)[C@H]3C(=O)C3=C(O)c4c(O)cc(C)c(O)c4C(=O)[C@]312 | 95.4* | 58.2* | 88.0* | 48.7* | 102.9* | 42.7*
O=C(COC(=O)CCc1c[nH]c2ccccc12)NCc1ccc2c(c1)OCO2 | -4.1 | -8.6 | 1.8 | -0.4 | -0.6 | 3.1
CCOC(=O)c1c(C)[nH]c(C(=O)N/N=C\c2ccccc2O)c1C | -3.4 | -10.3 | -0.5 | -5.1 | 1.2 | 0.8
CN1CCc2cc3c(c4c2[C@H]1[C@H](O)c1ccccc1-4)OCO3 | 70.3* | -6.2 | 3.7 | -61.8 | -35.7 | -0.2
CC(C)c1ccc(NC(=O)c2ccc3c(c2)C(=O)N(Cc2cccnc2)C3=O)cc1 | -3.5 | -4.7 | 4.5 | -27.8 | -29.4 | 1.4
Oc1c(C(Nc2nc3ccccc3s2)c2ccco2)ccc2cccnc12 (configuration not stated) | -9.3 | -4.5 | 3.6 | 29.8 | 49.5* | -0.7
O=C(O)CC(C(=O)O)N1C(=O)/C(=C/c2ccc(-c3nc4ccccc4s3)o2)SC1=S (configuration not stated) | 107.0* | 80.2* | 30.6 | 71.4* | 87.4* | 62.7*
CCCCCCCCCCCCCCCCCCNc1ccn(C2OC(COP(=O)(O)OCC3OC(n4cc(F)c(=O)[nH]c4=O)CC3O)C(O)C2O)c(=O)n1 (configuration not stated) | 79.8* | 21.2 | 3.2 | -2.9 | 20.3 | 1.3
CCN1/C(=C/c2ccc3cc(C)ccc3[n+]2CC)Sc2ccccc21 | 20.8 | 31.7 | 72.0* | · | -123.5 | 11.0
O=C(N/N=C1\C(=O)c2cccc3cccc1c23)c1ccc(O)cc1 | 44.1 | 23.9 | 16.9 | 4.6 | 41.3* | 10.1
CCc1ccc(O)c(N=Cc2ccccc2O)c1 | -3.1 | -5.6 | -0.8 | · | 0.9 | -2.3
C/C(=N\NC(=O)c1cc(O)ccc1O)c1cccc(NC(=O)c2ccc(Cl)cc2)c1 | -13.3 | 48.8 | 44.0 | 1.6 | 43.8* | 12.4
CCOc1cc(/C=N/NC(=O)c2ccc(-c3csc(Nc4ccc(C)cc4)n3)cc2)ccc1OCC(=O)O | 77.5* | 66.2* | 91.6* | -7.8 | 18.7 | 83.6*
Cc1ccc(C)c(NC(=O)NNS(=O)(=O)c2ccc(C)c(C)c2)c1 | -1.4 | 1.1 | 0.9 | -16.7 | 2.7 | 0.1
COc1ccc2cc(C(=O)N/N=C/c3sc4ccccc4c3O)ccc2c1 | -8.3 | 85.4* | 50.8* | · | -24.9 | 17.6
CCc1ccc(C(O)c2ncc(-c3ccc4ccccc4c3)[nH]2)cc1 (configuration not stated) | 60.7* | · | 0.0 | -2.3 | -3.8 | -2.4
COc1cc(/C=C2\SC(=Nc3ccc(Cl)c(C(=O)O)c3)NC2=O)c(Br)c(Br)c1O | 27.0 | 53.1* | -22.8 | · | -21.4 | 26.7
CCCN(C(=O)c1cc(-c2ccco2)nc2ccccc12)c1c(N)n(Cc2ccccc2)c(=O)[nH]c1=O | 37.8 | 74.4* | 13.3 | -13.8 | 0.2 | 5.8
CCCC(=O)NC(c1cccs1)c1cc(Cl)c2cccnc2c1O (configuration not stated) | -4.7 | -3.9 | 1.4 | 26.4 | 6.3 | 1.1
Cc1c(Br)c(O)c(Br)c(O)c1/C=N/n1c(-c2ccccc2)n[nH]c1=S | 1.4 | 89.7* | -0.5 | 8.7 | 11.3 | 0.6
CS(=O)(=O)c1ccc2nc(NC(=O)c3cc4ccccc4o3)sc2c1 | 2.3 | -6.7 | -1.6 | -4.3 | -3.0 | -0.6
Cc1cc(=O)n2nc(N3CCCC(C(=O)NCCCN4CC(C)CC(C)C4)C3)sc2n1 (configuration not stated) | 1.0 | -1.4 | -1.8 | -0.4 | 2.0 | -2.1
O=C(CN1CCN(C(=O)c2ccc(-c3nc4ccccc4s3)o2)CC1)Nc1ccc(F)cc1 | -6.8 | 0.7 | 2.6 | 8.3 | -30.8 | 0.3
SMILES | DNMT1 inh | Scp-1 inhibitor | LMPTP inh | Rpn11 inh | SUMO1-SIM PPI | STEP block
Nc1ccc(C(=O)N/N=C\c2cc(N=Nc3cccc4ccccc34)ccc2O)cc1 | 43.8 | 37.7 | 3.9 | 1.2 | 65.2* | 10.1
N#CCCN(CCN1CCCC1)S(=O)(=O)c1ccc(-c2ccc([N+](=O)[O-])cc2)cc1 | 0.6 | -9.0 | -0.9 | 7.3 | -14.8 | -2.0
CC(C)C[C@@H](CNCC(=O)[C@H](Cc1ccccc1)NC(=O)c1[nH]cnc1C(=O)N[C@H](CN)CC(C)C)NC(=O)c1nc[nH]c1C(=O)N[C@@H](CC(=O)O)C(=O)O | 4.0 | 12.6 | -2.4 | 18.5 | 46.7* | -0.5
Nc1cc2[nH]c(=O)c3ccccc3c2cc1[N+](=O)[O-] | -0.5 | -5.3 | 2.7 | -11.7 | 50.2* | 1.2
Cc1cccc(C(=O)O/N=C(/c2ccccc2)c2ccncc2)c1 | -1.4 | 3.8 | 0.7 | 0.3 | 40.3* | 3.6
NCCCC[C@H]1NC(=O)[C@H](CCC(=O)O)NC(=O)c2cc([N+](=O)[O-])cc(I)c2OCC[C@@H](C(N)=O)NC1=O | · | 91.3* | · | · | · | ·
Cc1cc2oc(=O)cc(CN3CCCCC3C)c2cc1C (configuration not stated) | 2.5 | 0.1 | -1.3 | 4.1 | -3.9 | 1.3
Cc1cc(C)c(C)c(S(=O)(=O)NCc2ccc(C(=O)NCC3CCCO3)cc2)c1C (configuration not stated) | 0.3 | 13.0 | -0.5 | -5.1 | 0.4 | 3.0
CCc1nnc(NS(=O)(=O)c2ccc(NC(=O)CCC(=O)OC)cc2)s1 | 0.6 | -4.7 | -2.0 | 2.4 | 2.5 | -2.8
O=C1NN(c2cccc(Br)c2)C(=O)/C1=C/c1ccc(-c2cc([N+](=O)[O-])ccc2O)o1 | 52.6* | 98.9* | 76.7* | 26.9 | 102.3* | 69.5*
Cc1cccc(N=C2NC(=O)/C(=C/c3cccn3C)S2)c1C | -4.5 | -7.2 | 2.3 | · | -13.1 | -1.7
Cc1cccc2cc(-c3nc4ccc(C(=O)O)cc4[nH]3)c(=O)oc12 | -0.1 | 58.5* | 3.6 | -19.4 | -4.3 | 18.0
NC(=S)n1[nH]c(-c2ccc([N+](=O)[O-])cc2)c(N=Nc2ccc(Cl)cc2)c1=O | 107.5* | 3.4 | 28.7 | 20.6 | 87.2* | 3.7
N#C/C(=C\c1ccc([N+](=O)[O-])o1)C(=O)Nc1ccc(F)cc1 | 32.5 | 56.5* | 5.8 | · | 9.1 | 0.8
COCCNC(=O)CN1C(=O)/C(=C/c2ccccc2)Oc2ccc(C(C)(C)C)cc21 | -5.7 | -10.4 | 1.0 | 1.2 | -11.9 | 2.2
COc1cccc(S(=O)(=O)Nc2ccc3c(c2)C(=O)N(C)C[C@H](OC)[C@H](C)CN[C@@H](C)CO3)c1 | · | · | -0.9 | · | 3.1 | ·
COc1cc(/C=C2\SC(=O)N(c3cccc(Cl)c3)C2=O)cc([N+](=O)[O-])c1O | 70.5* | 56.2* | 82.2* | -29.0 | 2.3 | 97.6*
